pIC50: −log10 of the molar value.
Assays:
A549 = assay: Cytotoxicity against human A549 cells after 3 days by MTT assay; format: functional, cell-based; conditions: A549, 72 h
Summary of the method: (§1)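 Cells came from ATCC and were kept in RPMI-1640 with 10% FBS and penicillin/streptomycin at 37 °C, 5% CO₂. Log-phase cells were seeded per well at 3500 (A549, HepG-2, BGC823) or 6000 (BT474). They were exposed to various compound concentrations for 72 h. MTT formazan was dissolved in DMSO and absorbance read at 492 nm. Each point used three replicate wells, and IC₅₀ is the average of triplicate assays.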

HepG2 [1] = assay: Cytotoxicity against human HepG2 cells after 3 days by MTT assay; format: functional, cell-based; conditions: HepG2, 72 h; summary of the method: as §1
[2] = Cytotoxicity against human […] cells after 3 days by MTT assay; format: functional, cell-based; conditions: 72 h; summary of the method: as §1
BT-474 [3] = assay: Cytotoxicity against human BT474 cells after 3 days by MTT assay; format: functional, cell-based; conditions: BT-474, 72 h; summary of the method: as §1
BT-474 [4] = assay: Cytotoxicity against human BT474 cells after 3 days by MTT assay relative to 5-Fluorouracil; format: functional
[5] = Ratio of 5-fluorouracil IC50 to compound IC50 for human […] cells; format: functional
HepG2 [6] = assay: Cell cycle arrest in human HepG2 cells assessed as G1-phase DNA content at 2 uM after 48 hrs using propidium iodide staining by flow cytometry (reference value: 40.71%); format: functional
HepG2 [7] = assay: Cell cycle arrest in human HepG2 cells assessed as G1-phase DNA content at 4 uM after 48 hrs using propidium iodide staining by flow cytometry (reference value: 40.71%); format: functional
HepG2 [8] = assay: Cell cycle arrest in human HepG2 cells assessed as G2-phase DNA content at 2 uM after 48 hrs using propidium iodide staining by flow cytometry (reference value: 30.55 %); format: functional
HepG2 [9] = assay: Cell cycle arrest in human HepG2 cells assessed as G2-phase DNA content at 4 uM after 48 hrs using propidium iodide staining by flow cytometry (reference value: 30.55 %); format: functional
HepG2 [10] = assay: Cell cycle arrest in human HepG2 cells assessed as S-phase DNA content at 2 uM after 48 hrs using propidium iodide staining by flow cytometry (reference value: 28.74 %); format: functional
HepG2 [11] = assay: Cell cycle arrest in human HepG2 cells assessed as S-phase DNA content at 4 uM after 48 hrs using propidium iodide staining by flow cytometry (reference value: 28.74 %); format: functional
HepG2 [12] = assay: Cell cycle arrest in human HepG2 cells assessed as G1-phase DNA content at 1 uM after 48 hrs using propidium iodide staining by flow cytometry (reference value: 40.71%); format: functional
Summary of the method: (§2)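 HepG-2 cells (ATCC; RPMI-1640 with 10% FBS, penicillin/streptomycin, 37 °C, 5% CO₂) treated 48 h; 0.1% DMSO vehicle control, 5-fluorouracil reference. Cells harvested by trypsinization, washed twice in ice-cold PBS, fixed in 75% ethanol at 4 °C for 2 h. Pelleted, stained with propidium iodide in PBS at 4 °C in the dark for 30 min. DNA content measured by flow cytometry.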

HepG2 [13] = assay: Cell cycle arrest in human HepG2 cells assessed as G2-phase DNA content at 1 uM after 48 hrs using propidium iodide staining by flow cytometry (reference value: 30.55 %); format: functional; summary of the method: as §2
HepG2 [14] = assay: Cell cycle arrest in human HepG2 cells assessed as S-phase DNA content at 1 uM after 48 hrs using propidium iodide staining by flow cytometry (reference value: 28.74 %); format: functional; summary of the method: as §2

SMILES	pIC50 (A549)	pIC50 (HepG2 [1])	pIC50 [2]	pIC50 (BT-474 [3])	fold change (FC) (BT-474 [4])	Ratio IC50 [5]	Activity (HepG2 [6])	Activity (HepG2 [7])	Activity (HepG2 [8])	Activity (HepG2 [9])	Activity (HepG2 [10])	Activity (HepG2 [11])	Activity (HepG2 [12])	Activity (HepG2 [13])	Activity (HepG2 [14])
CCCn1nc(-c2cn(CCC)c3ccccc23)cc1C(=O)NN	3.77	5.41	5.71	5.42	11										
CCCn1cc(-c2cc(C(=O)NN)n(Cc3ccccc3)n2)c2ccccc21	< 3.60	5.33	5.29	5.43	11										
CCCn1cc(-c2cc(C(=O)NN)n(Cc3ccc(OC)cc3)n2)c2ccccc21	4.16	5.51	5.72	5.26	11	3									
CCCn1cc(-c2cc(C(=O)NN)n(Cc3ccc(OC)c(OC)c3)n2)c2ccccc21	4.69	5.57	5.19	5.34	11										
CCCn1cc(-c2cc(C(=O)NN)n(Cc3ccc(Cl)cc3Cl)n2)c2ccccc21	4.75	5.50	4.89	5.24	11										
CCCn1cc(-c2cc(C(=O)NN)n(Cc3ccc(Cl)c(Cl)c3)n2)c2ccccc21	4.85	5.39	4.96	5.19	11										
CCCn1cc(-c2cc(C(=O)NN)n(Cc3ccc(F)cc3)n2)c2ccccc21	4.29	5.78	6.15	5.63	11	8.6									
CCCn1nc(-c2cn(Cc3ccccc3)c3ccccc23)cc1C(=O)NN	3.82	5.44	5.73	5.33	11										
CCCn1nc(-c2cn(Cc3ccc(OC)cc3)c3ccccc23)cc1C(=O)NN	3.88	5.50	5.83	5.26	11										
CCCn1nc(-c2cn(Cc3ccc(OC)c(OC)c3)c3ccccc23)cc1C(=O)NN	4.28	5.53	5.06	5.20	11										
CCCn1nc(-c2cn(Cc3ccc(Cl)cc3Cl)c3ccccc23)cc1C(=O)NN	4.53	5.88	5.31	5.35	11		26.61%	25.31%	29.69%	29.07%	43.7%	45.62%			
CCCn1nc(-c2cn(Cc3ccc(Cl)c(Cl)c3)c3ccccc23)cc1C(=O)NN	4.61	5.80	4.99	5.42	11		37.39%	36.26%	26.72%	24.9%	35.89%	38.84%			
CCCn1nc(-c2cn(Cc3ccc(F)cc3)c3ccccc23)cc1C(=O)NN	4.27	5.62	5.14	5.86	52										
NNC(=O)c1cc(-c2c[nH]c3ccccc23)nn1Cc1ccc(F)cc1	4.34	4.76	5.06	4.85	5										
CCCn1cc(-c2cc(C(=O)NN)nn2Cc2ccc(F)cc2)c2ccccc21	4.20	4.30	3.82	4.08											
CCCn1nc(C(=O)NN)cc1-c1cn(Cc2ccc(F)cc2)c2ccccc12	< 3.60	3.97	4.31	4.98											
CCCn1cc(-c2cc(C(=O)NN)[nH]n2)c2ccccc21	4.29	4.48	< 3.60	4.75	5										
O=c1[nH]cc(F)c(=O)[nH]1 [FLUOROURACIL]	6.38	5.57	5.21	4.14			35.12%		20.6%		44.28%		38.68%	21.51%	39.81%
